Experimental data collected from several papers.
Protocols differ between the studies behind these lines.
Observed: cell growth or viability

Structure (SMILES)	cell line	assay	setting	IC50
O=C(/C=C/C=C/c1ccc2c(c1)OCO2)N1CCCCC1	HUVEC	MTT	48 h	41.6 µg/mL
COc1cc2ncnc(Nc3ccc(F)c(Cl)c3)c2cc1NC(=O)N/N=C/c1cccn1CCN1CCN(C)CC1	PC-3	MTT	72 h	2.08 µM
COc1cc(Nc2nccc(-c3cnn4nc(OC)ccc34)n2)cc(C(F)(F)F)c1	NCI-H1048	ATP luminescence		0.38 µM
COc1cccc2c1C(=O)c1c(O)c3c(c(O)c1C2=O)C[C@@](O)(C(=O)CO)C[C@@H]3O[C@H]1C[C@H](N)[C@H](O)[C@H](C)O1	HUVEC	MTT	48 h	2 µg/mL
COc1cc(-c2ncn(/C=C\C(=O)OC(C)C)n2)cc(C(F)(F)F)c1	MEG-01		72 h	0.083 µM
CCCON(Cc1ccc(C(=O)NO)cc1)C(=O)Nc1ccc(N(C)C)cc1	HAL-01	ATP luminescence	72 h	13.8 µM
CO[C@H]1/C=C\C=C(/C)C(=O)NC2=CC(=O)C(NCCN(C)C)=C(C[C@@H](C)C[C@H](OC)[C@H](O)[C@@H](C)/C=C(\C)[C@@H]1OC(N)=O)C2=O	HUVEC	MTT		0.88 µM
CC(C)C[C@H](NC(=O)[C@H](Cc1ccccc1)NC(=O)c1cnccn1)B(O)O	NCI-H2286	ATP luminescence		0.0066 µM
Nc1nc2sc(CCCCCCCc3ccc(C(=O)N[C@@H](CCC(=O)O)C(=O)O)cc3)cc2c(=O)[nH]1	R2/PCFT4		96 h, pH 7.2	> 1 µM
O=c1[nH]cc(F)c(=O)[nH]1	HUVEC	MTT	48 h	> 50 µM
COc1cc2ncnc(Nc3ccc(F)c(Cl)c3)c2cc1NC(=O)N/N=C/CN1CCCC1	PC-3	MTT	72 h	2.55 µM
Nc1nc2sc(CCCCCCCCc3ccc(C(=O)N[C@@H](CCC(=O)O)C(=O)O)cc3)cc2c(=O)[nH]1	R2/PCFT4		96 h, pH 7.2	> 1 µM
CCCCN(Cc1ccc(C(=O)NO)cc1)C(=O)Nc1ccccc1	HAL-01	ATP luminescence	72 h	9.05 µM
COC1=C2C[C@@H](C)C[C@H](OC)[C@H](O)[C@@H](C)/C=C(\C)[C@H](OC(N)=O)[C@@H](OC)/C=C\C=C(/C)C(=O)NC(=CC1=O)C2=O	HUVEC	MTT		0.041 µM
Nc1nc2sc(CCc3ccc(C(=O)N[C@@H](CCC(=O)O)C(=O)O)cc3)cc2c(=O)[nH]1	R2/PCFT4		96 h, pH 7.2	> 1 µM
O=C(Nc1cccc2cccnc12)c1cnccn1	HFF-1	MTT		> 30 µM
